Experimental findings from ChEMBL document CHEMBL1287758, “Synthesis of D- and L-tyrosine-chlorambucil analogs active against breast cancer cell lines” (Bioorg Med Chem Lett, 2010) are described below.

The structures appear in SMILES notation.

Common to all, as to format: functional, cell-based
Test [1] deals with MCF7. In words: Cytotoxicity against estrogen receptor-positive human MCF7 cells by MTT assay. In a few lines:
(§1)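 MTT read-out after 72 h continuous exposure of human breast cancer cells to compound. Each assay run in duplicate; IC50 taken from three independent experiments and reported as mean SEM. Chlorambucil served as positive control.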
On the technique in general: Tetrazolium dyes change colour on reduction, which living cells bring about.

Test [2] concerns MDA-MB-231. In words: Cytotoxicity against estrogen receptor-negative human MDA-MB-231 cells by MTT assay. In a few lines: as §1
Test [3] in a line: Cytotoxicity against estrogen receptor-negative human MDA-MB-436 cells by MTT assay. In a few lines: as §1
The subject of test [4] is MDA-MB-468. In words: Cytotoxicity against estrogen receptor-negative human MDA-MB-468 cells by MTT assay. In a few lines:
as §1

Setting [5] is: Homo sapiens, MCF7, read-out: IC50.
Where [6] appears, read: Homo sapiens, MDA-MB-231, read-out: IC50.
Where [7] appears, read: Homo sapiens, MDA-MB-436, read-out: IC50.
Setting [8] is: Homo sapiens, MDA-MB-468, read-out: IC50.

In the case of `O=C(CCCc1ccc(N(CCCl)CCCl)cc1)NCCCCCC(=O)N[C@@H](CO)Cc1ccc(O)cc1`, the IC50 in test [1] (setting [5]) came out at 67 µM.
Take `O=C(CCCc1ccc(N(CCCl)CCCl)cc1)NCCCCCC(=O)N[C@H](CO)Cc1ccc(O)cc1`: the IC50 in test [1] (setting [5]) stood at 62.2 µM; in test [2] (setting [6]) it was 55.1 µM; in test [3] (setting [7]), 28.9 µM; in test [4] (setting [8]) it was 77.3 µM.
Taken in the same sequence, the figures for `O=C(O)CCCc1ccc(N(CCCl)CCCl)cc1` [CHLORAMBUCIL] were 130 µM, 137 µM, 132 µM and 147 µM.
For the compound `O=C(CCCc1ccc(N(CCCl)CCCl)cc1)N[C@@H](CO)Cc1ccc(O)cc1`, the results for the IC50 in test [1] (setting [5]) and in test [2] (setting [6]) were 31.4 µM and 29.8 µM, respectively.
On to `COC(=O)[C@H](Cc1ccc(O)cc1)NC(=O)CCCCCNC(=O)CCCc1ccc(N(CCCl)CCCl)cc1`, for which the IC50 in test [1] (setting [5]) was found to be 25.4 µM; in test [2] (setting [6]), 36.8 µM; in test [3] (setting [7]) it was 15 µM; in test [4] (setting [8]) it was 59 µM.
Regarding `COC(=O)[C@@H](Cc1ccc(O)cc1)NC(=O)CCCCCCCCCCNC(=O)CCCc1ccc(N(CCCl)CCCl)cc1`, the IC50 result in test [1] (mcf7) and in test [2] (mda-mb-231) was “Not Active” each time.
With `COC(=O)[C@H](Cc1ccc(O)cc1)NC(=O)CCCc1ccc(N(CCCl)CCCl)cc1`, the IC50 in test [1] (setting [5]) stood at 31.9 µM; in test [2] (setting [6]), 37.8 µM; in test [3] (setting [7]), 15.4 µM; in test [4] (setting [8]) it was 62.5 µM.
Taken in the same sequence, the figures for `O=C(CCCc1ccc(N(CCCl)CCCl)cc1)N[C@H](CO)Cc1ccc(O)cc1` were 34.1 µM, 39.6 µM, 24.4 µM and 55.1 µM.
As for `O=C(CCCc1ccc(N(CCCl)CCCl)cc1)NCCCCCCCCCCC(=O)N[C@@H](CO)Cc1ccc(O)cc1`, the IC50 is 16.3 µM in test [1] (setting [5]) and “Not Active” in test [2] (mda-mb-231).
With `O=C(CCCc1ccc(N(CCCl)CCCl)cc1)NCCCCCCCCCCC(=O)N[C@H](CO)Cc1ccc(O)cc1`, the IC50 in test [1] (setting [5]) was 19.4 µM; in test [2] (mda-mb-231), “Not Active”; in test [3] (mda-mb-436), “Not Active”; in test [4] (mda-mb-468) it was “Not Active”.
Consider `COC(=O)[C@@H](Cc1ccc(O)cc1)NC(=O)CCCCCNC(=O)CCCc1ccc(N(CCCl)CCCl)cc1`, for which the IC50 in test [1] (setting [5]) is 152 µM.
For `COC(=O)[C@H](Cc1ccc(O)cc1)NC(=O)CCCCCCCCCCNC(=O)CCCc1ccc(N(CCCl)CCCl)cc1`, the IC50 in test [1] (setting [5]) is 67.9 µM; in test [2] (mda-mb-231), “Not Active”; in test [3] (mda-mb-436), “Not Active”; in test [4] (mda-mb-468), “Not Active”.
With `COC(=O)[C@@H](Cc1ccc(O)cc1)NC(=O)CCCc1ccc(N(CCCl)CCCl)cc1`, the values for the IC50 in test [1] (setting [5]) and in test [2] (setting [6]) were 50 µM and 47.2 µM, respectively.

For orientation: IC50 means the concentration needed to halve the response being measured.
